Measurements as given in ChEMBL document CHEMBL3400013, “Synthesis and biological activity evaluation of hydrazone derivatives based on a Tröger's base skeleton” (Bioorg Med Chem, 2015).
Active and inactive are the calls of the source. The calls are words filed in the database; no cut-off is given here.

system: BJ; assay: Selectivity index, ratio of IC50 for human BJ cells to IC50 for human CEM-DNR cells; format: functional; conditions: not given

Structure (SMILES)	Ratio IC50
COc1ccc(O)c(/C=N/NC(=O)c2ccc3c4c(ccc3c2)N2Cc3c(ccc5cc(C(=O)N/N=C/c6cc(OC)ccc6O)ccc35)N(C4)C2)c1	13.3
O=C(NN=C(c1ccccn1)c1ccccn1)c1ccc2c3c(ccc2c1)N1Cc2c(ccc4cc(C(=O)NN=C(c5ccccn5)c5ccccn5)ccc24)N(C3)C1	0.7

system: CEM-DNR; assay: Selectivity index, ratio of IC50 for human MRC5 cells to IC50 for human CEM-DNR cells; format: functional; conditions: not given

Structure (SMILES)	Ratio IC50
COc1ccc(O)c(/C=N/NC(=O)c2ccc3c4c(ccc3c2)N2Cc3c(ccc5cc(C(=O)N/N=C/c6cc(OC)ccc6O)ccc35)N(C4)C2)c1	13.3
O=C(NN=C(c1ccccn1)c1ccccn1)c1ccc2c3c(ccc2c1)N1Cc2c(ccc4cc(C(=O)NN=C(c5ccccn5)c5ccccn5)ccc24)N(C3)C1	0.7

system: MRC5; assay: Selectivity index, ratio of IC50 for human MRC5 cells to IC50 for human K562-TAX cells; format: functional; conditions: not given

Structure (SMILES)	Ratio IC50
COc1ccc(O)c(/C=N/NC(=O)c2ccc3c4c(ccc3c2)N2Cc3c(ccc5cc(C(=O)N/N=C/c6cc(OC)ccc6O)ccc35)N(C4)C2)c1	137.7
O=C(NN=C(c1ccccn1)c1ccccn1)c1ccc2c3c(ccc2c1)N1Cc2c(ccc4cc(C(=O)NN=C(c5ccccn5)c5ccccn5)ccc24)N(C3)C1	2.8

system: A549; assay: Selectivity index, ratio of IC50 for human MRC5 cells to IC50 for human A549 cells; format: functional; conditions: not given

Structure (SMILES)	Ratio IC50
COc1ccc(O)c(/C=N/NC(=O)c2ccc3c4c(ccc3c2)N2Cc3c(ccc5cc(C(=O)N/N=C/c6cc(OC)ccc6O)ccc35)N(C4)C2)c1	123.2
O=C(NN=C(c1ccccn1)c1ccccn1)c1ccc2c3c(ccc2c1)N1Cc2c(ccc4cc(C(=O)NN=C(c5ccccn5)c5ccccn5)ccc24)N(C3)C1	0.8

system: HCT-116; assay: Selectivity index, ratio of IC50 for human MRC5 cells to IC50 for human p53-/- HCT116 cells; format: functional; conditions: not given

Structure (SMILES)	Ratio IC50
COc1ccc(O)c(/C=N/NC(=O)c2ccc3c4c(ccc3c2)N2Cc3c(ccc5cc(C(=O)N/N=C/c6cc(OC)ccc6O)ccc35)N(C4)C2)c1	495
O=C(NN=C(c1ccccn1)c1ccccn1)c1ccc2c3c(ccc2c1)N1Cc2c(ccc4cc(C(=O)NN=C(c5ccccn5)c5ccccn5)ccc24)N(C3)C1	2

system: A549; assay: Cytostatic activity against human A549 cells after 72 hrs by MTT assay; format: functional, cell-based; conditions: A549, 72 h
Method in brief: (§1)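 Cells were seeded at 25,000–30,000 per well and pre-incubated for 24 h at 37°C in 5% CO2. Four-fold compound dilutions were added in duplicate and incubated for 72 h. MTT was added for 1–4 h, and formazan was dissolved in 10% aq SDS (pH 5.5) overnight at 37°C. OD was read at 540 nm. IC50 came from dose-response curves, mean ± SD of eight independent experiments.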

Structure (SMILES)	IC50
COc1ccc(O)c(/C=N/NC(=O)c2ccc3c4c(ccc3c2)N2Cc3c(ccc5cc(C(=O)N/N=C/c6cc(OC)ccc6O)ccc35)N(C4)C2)c1	230 nM
O=C(NN=C(c1ccccn1)c1ccccn1)c1ccc2c3c(ccc2c1)N1Cc2c(ccc4cc(C(=O)NN=C(c5ccccn5)c5ccccn5)ccc24)N(C3)C1	2030 nM

system: BJ; assay: Cytostatic activity against human BJ cells after 72 hrs by MTT assay; format: ADME, cell-based; conditions: not given; method in brief: as §1

Structure (SMILES)	IC50
COc1ccc(O)c(/C=N/NC(=O)c2ccc3c4c(ccc3c2)N2Cc3c(ccc5cc(C(=O)N/N=C/c6cc(OC)ccc6O)ccc35)N(C4)C2)c1	57200 nM
O=C(NN=C(c1ccccn1)c1ccccn1)c1ccc2c3c(ccc2c1)N1Cc2c(ccc4cc(C(=O)NN=C(c5ccccn5)c5ccccn5)ccc24)N(C3)C1	2090 nM

system: CCRF-CEM; assay: Induction of apoptosis in human CCRF-CEM cells assessed as apoptotic cells at 5 times IC50 after 24 hrs by propidium iodide staining-based flow cytometry; format: functional; conditions: not given
Method in brief: (§2)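 Cells were then fixed in 70% ethanol, washed in hypotonic citrate buffer, treated with RNase (50 µg/mL) and stained with propidium iodide. Flow cytometry used a 488 nm laser. Apoptosis was scored as the percentage of particles with propidium content below G0/G1.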

Structure (SMILES)	Activity
COc1ccc(O)c(/C=N/NC(=O)c2ccc3c4c(ccc3c2)N2Cc3c(ccc5cc(C(=O)N/N=C/c6cc(OC)ccc6O)ccc35)N(C4)C2)c1	21.74%
O=C(NN=C(c1ccccn1)c1ccccn1)c1ccc2c3c(ccc2c1)N1Cc2c(ccc4cc(C(=O)NN=C(c5ccccn5)c5ccccn5)ccc24)N(C3)C1	24.51%

system: CCRF-CEM; assay: Cell cycle arrest in human CCRF-CEM cells assessed as accumulation at G2/M phase at IC50 after 24 hrs by propidium iodide staining-based flow cytometry; format: functional; conditions: not given; method in brief: as §2

Structure (SMILES)	Activity
COc1ccc(O)c(/C=N/NC(=O)c2ccc3c4c(ccc3c2)N2Cc3c(ccc5cc(C(=O)N/N=C/c6cc(OC)ccc6O)ccc35)N(C4)C2)c1	15.97%
O=C(NN=C(c1ccccn1)c1ccccn1)c1ccc2c3c(ccc2c1)N1Cc2c(ccc4cc(C(=O)NN=C(c5ccccn5)c5ccccn5)ccc24)N(C3)C1	10.49%

system: CCRF-CEM; assay: Cell cycle arrest in human CCRF-CEM cells assessed as accumulation at G2/M phase at 5 times IC50 after 24 hrs by propidium iodide staining-based flow cytometry; format: functional; conditions: not given; method in brief: as §2

Structure (SMILES)	Activity
COc1ccc(O)c(/C=N/NC(=O)c2ccc3c4c(ccc3c2)N2Cc3c(ccc5cc(C(=O)N/N=C/c6cc(OC)ccc6O)ccc35)N(C4)C2)c1	12.4%
O=C(NN=C(c1ccccn1)c1ccccn1)c1ccc2c3c(ccc2c1)N1Cc2c(ccc4cc(C(=O)NN=C(c5ccccn5)c5ccccn5)ccc24)N(C3)C1	28.23%

system: CCRF-CEM; assay: Induction of apoptosis in human CCRF-CEM cells assessed as mitotic cells at IC50 after 24 hrs by pH3Ser10+ labeling-based flow cytometry; format: functional; conditions: not given

Structure (SMILES)	Activity
COc1ccc(O)c(/C=N/NC(=O)c2ccc3c4c(ccc3c2)N2Cc3c(ccc5cc(C(=O)N/N=C/c6cc(OC)ccc6O)ccc35)N(C4)C2)c1	0.99%
O=C(NN=C(c1ccccn1)c1ccccn1)c1ccc2c3c(ccc2c1)N1Cc2c(ccc4cc(C(=O)NN=C(c5ccccn5)c5ccccn5)ccc24)N(C3)C1	0.53%

system: CCRF-CEM; assay: Induction of apoptosis in human CCRF-CEM cells assessed as inhibition of DNA synthesis at IC50 after 24 hrs by propidium iodide/BrdU staining by flow cytometry; format: functional; design: scale not given: the % may be the effect or the level left; conditions: not given

Structure (SMILES)	Activity
COc1ccc(O)c(/C=N/NC(=O)c2ccc3c4c(ccc3c2)N2Cc3c(ccc5cc(C(=O)N/N=C/c6cc(OC)ccc6O)ccc35)N(C4)C2)c1	50.98%
O=C(NN=C(c1ccccn1)c1ccccn1)c1ccc2c3c(ccc2c1)N1Cc2c(ccc4cc(C(=O)NN=C(c5ccccn5)c5ccccn5)ccc24)N(C3)C1	57.31%

system: CCRF-CEM; assay: Induction of apoptosis in human CCRF-CEM cells assessed as inhibition of DNA synthesis at 5 times IC50 after 24 hrs by propidium iodide/BrdU staining by flow cytometry; format: functional; design: scale not given: the % may be the effect or the level left; conditions: not given

Structure (SMILES)	Activity
COc1ccc(O)c(/C=N/NC(=O)c2ccc3c4c(ccc3c2)N2Cc3c(ccc5cc(C(=O)N/N=C/c6cc(OC)ccc6O)ccc35)N(C4)C2)c1	31.78%
O=C(NN=C(c1ccccn1)c1ccccn1)c1ccc2c3c(ccc2c1)N1Cc2c(ccc4cc(C(=O)NN=C(c5ccccn5)c5ccccn5)ccc24)N(C3)C1	55.69%

system: CCRF-CEM; assay: Induction of apoptosis in human CCRF-CEM cells assessed as inhibition of RNA synthesis at 5 times IC50 after 24 hrs by propidium iodide/BrU staining by flow cytometry; format: functional; design: scale not given: the % may be the effect or the level left; conditions: not given

Structure (SMILES)	Activity
COc1ccc(O)c(/C=N/NC(=O)c2ccc3c4c(ccc3c2)N2Cc3c(ccc5cc(C(=O)N/N=C/c6cc(OC)ccc6O)ccc35)N(C4)C2)c1	56.37%
O=C(NN=C(c1ccccn1)c1ccccn1)c1ccc2c3c(ccc2c1)N1Cc2c(ccc4cc(C(=O)NN=C(c5ccccn5)c5ccccn5)ccc24)N(C3)C1	55.9%

system: Pichia kudriavzevii; assay: Antifungal activity against Candida crusei up to 200 uM after 24 to 48 hrs by broth microdilution method; format: functional, organism-based; conditions: not given

Structure (SMILES)	Activity
COc1ccc(O)c(/C=N/NC(=O)c2ccc3c4c(ccc3c2)N2Cc3c(ccc5cc(C(=O)N/N=C/c6cc(OC)ccc6O)ccc35)N(C4)C2)c1	inactive
O=C(NN=C(c1ccccn1)c1ccccn1)c1ccc2c3c(ccc2c1)N1Cc2c(ccc4cc(C(=O)NN=C(c5ccccn5)c5ccccn5)ccc24)N(C3)C1	inactive

system: not listed separately; assay: Metal chelating activity of the compound assessed as formation of Fe3+ complex by UV-vis spectrometry; format: physicochemical; conditions: not given

Structure (SMILES)	Activity
COc1ccc(O)c(/C=N/NC(=O)c2ccc3c4c(ccc3c2)N2Cc3c(ccc5cc(C(=O)N/N=C/c6cc(OC)ccc6O)ccc35)N(C4)C2)c1	Active
O=C(NN=C(c1ccccn1)c1ccccn1)c1ccc2c3c(ccc2c1)N1Cc2c(ccc4cc(C(=O)NN=C(c5ccccn5)c5ccccn5)ccc24)N(C3)C1	Active

system: not listed separately; assay: Metal chelating activity of the compound assessed as formation of Zn2+ complex by UV-vis spectrometry; format: physicochemical; conditions: not given

Structure (SMILES)	Activity
COc1ccc(O)c(/C=N/NC(=O)c2ccc3c4c(ccc3c2)N2Cc3c(ccc5cc(C(=O)N/N=C/c6cc(OC)ccc6O)ccc35)N(C4)C2)c1	Active
O=C(NN=C(c1ccccn1)c1ccccn1)c1ccc2c3c(ccc2c1)N1Cc2c(ccc4cc(C(=O)NN=C(c5ccccn5)c5ccccn5)ccc24)N(C3)C1	Active

system: not listed separately; assay: Metal chelating activity of the compound assessed as formation of Mn2+ complex by UV-vis spectrometry; format: physicochemical; conditions: not given

Structure (SMILES)	Activity
COc1ccc(O)c(/C=N/NC(=O)c2ccc3c4c(ccc3c2)N2Cc3c(ccc5cc(C(=O)N/N=C/c6cc(OC)ccc6O)ccc35)N(C4)C2)c1	Not Active
O=C(NN=C(c1ccccn1)c1ccccn1)c1ccc2c3c(ccc2c1)N1Cc2c(ccc4cc(C(=O)NN=C(c5ccccn5)c5ccccn5)ccc24)N(C3)C1	Not Active

system: Nucleic Acid; assay: Binding affinity to DNA (unknown origin) assessed as DNA intercalation by UV-visible spectrophotometry; format: nucleic-acid assay; conditions: not given

Structure (SMILES)	Activity
COc1ccc(O)c(/C=N/NC(=O)c2ccc3c4c(ccc3c2)N2Cc3c(ccc5cc(C(=O)N/N=C/c6cc(OC)ccc6O)ccc35)N(C4)C2)c1	inactive
O=C(NN=C(c1ccccn1)c1ccccn1)c1ccc2c3c(ccc2c1)N1Cc2c(ccc4cc(C(=O)NN=C(c5ccccn5)c5ccccn5)ccc24)N(C3)C1	inactive

system: Nucleic Acid; assay: Binding affinity to DNA (unknown origin) assessed as DNA intercalation by UV-visible spectrophotometry in presence of Co2+; format: nucleic-acid assay; conditions: not given

Structure (SMILES)	Activity
COc1ccc(O)c(/C=N/NC(=O)c2ccc3c4c(ccc3c2)N2Cc3c(ccc5cc(C(=O)N/N=C/c6cc(OC)ccc6O)ccc35)N(C4)C2)c1	Active
O=C(NN=C(c1ccccn1)c1ccccn1)c1ccc2c3c(ccc2c1)N1Cc2c(ccc4cc(C(=O)NN=C(c5ccccn5)c5ccccn5)ccc24)N(C3)C1	Active
